In ChEMBL document CHEMBL4304834, “3-Amino-chromanes and Tetrahydroquinolines as Selective 5-HT2B, 5-HT7, or σ1 Receptor Ligands” (ACS Med Chem Lett, 2019):
pKi: −log10 of the molar value. Activity calls are given as the source filed them. No cut-off for these calls is given here.

Key:
[1] = target: T1, Sigma intracellular receptor 2 (Homo sapiens, UniProt Q5BJF2); assay: Displacement of […] from human recombinant sigma2 receptor expressed in HEKT cells after 90 mins by microbeta scintillation counting method; assay type: cell-based
How it was run: (§1)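 Run by NIMH Psychoactive Drug Screening Program. Otherwise, competition binding curves are generated and pKi is taken from a sigmoidal curve fit. Data are either triplicate measurements within one experiment, with the error from the fit, or the mean of repeated experiments, each run in triplicate.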

[2] = target: T2, 5-hydroxytryptamine receptor 2B (Homo sapiens, UniProt P41595); assay: Displacement of [3H]-LSD from human recombinant 5-HT2B receptor stably expressed in HEK cells after 90 mins by microbeta scintillation counting method; assay type: cell-based; details: for Ki: read-out: pKi (converted); for pKi: read-out: Ki; how it was run: as §1
[3] = target: Sigma non-opioid intracellular receptor 1 (Homo sapiens, UniProt Q99720); assay: Displacement of [3H]-Pentazocine from human recombinant sigma1 receptor expressed in HEKT cells after 90 mins by microbeta scintillation counting method; assay type: cell-based; details: for Ki: read-out: pKi (converted)
[4] = target: T1, Sigma intracellular receptor 2; assay: Displacement of […] from human recombinant sigma2 receptor expressed in HEKT cells at 10 uM after 90 mins by microbeta scintillation counting method relative to control; assay type: cell-based
How it was run: (§2)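 Radioligand binding run by the NIMH Psychoactive Drug Screening Program. […] Otherwise Ki comes from sigmoidal curve fits of triplicate measurements in a single experiment, or is averaged over repeated experiments each run in triplicate.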

[5] = target: T3, 5-hydroxytryptamine receptor 1A (Homo sapiens, UniProt P08908); assay: Displacement of [3H]-Way100635 from human recombinant 5-HT1A expressed in stable CHO cells after 90 mins by microbeta scintillation counting method; assay type: cell-based; details: read-out: pKi (converted); how it was run: as §1
T3 sequence (P08908 whole entry): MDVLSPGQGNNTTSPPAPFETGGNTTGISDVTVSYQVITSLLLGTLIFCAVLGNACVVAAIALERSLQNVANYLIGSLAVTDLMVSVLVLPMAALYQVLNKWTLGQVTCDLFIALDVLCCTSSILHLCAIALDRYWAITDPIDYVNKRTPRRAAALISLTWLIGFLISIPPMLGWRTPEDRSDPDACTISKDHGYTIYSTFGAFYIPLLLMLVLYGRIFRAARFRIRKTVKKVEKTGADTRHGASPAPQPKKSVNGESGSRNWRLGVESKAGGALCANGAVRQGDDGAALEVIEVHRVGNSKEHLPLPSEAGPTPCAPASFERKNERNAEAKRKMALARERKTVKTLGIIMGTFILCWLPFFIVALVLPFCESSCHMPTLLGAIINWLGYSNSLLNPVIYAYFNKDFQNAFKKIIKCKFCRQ

[6] = target: 5-hydroxytryptamine receptor 7 (Homo sapiens, UniProt P34969); assay: Displacement of [3H]-LSD from human recombinant 5-HT7 receptor expressed in stable HEK cells after 90 mins by microbeta scintillation counting method; assay type: cell-based; details: read-out: pKi (converted); how it was run: as §1
[7] = target: T2, 5-hydroxytryptamine receptor 2B; assay: Displacement of [3H]-LSD from human recombinant 5-HT2B receptor stably expressed in HEK cells at 10 uM after 90 mins by microbeta scintillation counting method relative to control; assay type: cell-based; how it was run: as §2
Homo sapiens [8] = organism: Homo sapiens; assay: Selectivity index, ratio of Ki for human recombinant 5-HT2B receptor to Ki for human recombinant sigma1 receptor
Homo sapiens [9] = organism: Homo sapiens; assay: Selectivity index, ratio of Ki for human recombinant sigma2 receptor to Ki for human recombinant sigma1 receptor
How it was run: (§3)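 Both Ki values in each ratio come from NIMH Psychoactive Drug Screening Program radioligand binding. […] Other targets were given full binding curves, measured in triplicate, and Ki was taken from a sigmoidal curve fit. Some values were repeated in duplicate or triplicate independent experiments.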

661W [10] = assay: Cytoprotective activity in mouse 661W cells assessed as inhibition of t-BHP induced oxidative stress by measuring increase in cell viability at 50 to 100 uM after 24 hrs by MTT assay (Rvb < 50%); assay type: functional, cell-based
661W [11] = assay: Cytoprotective activity in mouse 661W cells assessed as reduction in tBHP-induced ROS level at 20 to 50 uM after 2 hrs by […] fluorescent microscopic analysis; assay type: functional, cell-based
How it was run: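 661W cells seeded on coverslips for 18 h, then exposed 2 h to 55 μM tBHP with or without test agent or (+)-pentazocine. ROS are detected with CellROX green dye by epifluorescence, with DAPI marking nuclei. Fluorescence intensity is quantified as mean ± SD from three independent experiments, each run in duplicate.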

Homo sapiens [12] = organism: Homo sapiens; assay: Selectivity index, ratio of Ki for human recombinant sigma2 receptor to Ki for human recombinant 5-HT2B receptor; how it was run: as §3

Chain of Sigma non-opioid intracellular receptor 1 (Q99720 whole entry): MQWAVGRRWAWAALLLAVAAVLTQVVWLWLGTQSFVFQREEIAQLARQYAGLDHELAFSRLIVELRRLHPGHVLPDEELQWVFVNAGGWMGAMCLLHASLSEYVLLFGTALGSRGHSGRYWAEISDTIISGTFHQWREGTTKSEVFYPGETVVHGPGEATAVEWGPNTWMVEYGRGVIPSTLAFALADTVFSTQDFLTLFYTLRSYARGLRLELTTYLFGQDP
Chain of 5-hydroxytryptamine receptor 7 (P34969 whole entry): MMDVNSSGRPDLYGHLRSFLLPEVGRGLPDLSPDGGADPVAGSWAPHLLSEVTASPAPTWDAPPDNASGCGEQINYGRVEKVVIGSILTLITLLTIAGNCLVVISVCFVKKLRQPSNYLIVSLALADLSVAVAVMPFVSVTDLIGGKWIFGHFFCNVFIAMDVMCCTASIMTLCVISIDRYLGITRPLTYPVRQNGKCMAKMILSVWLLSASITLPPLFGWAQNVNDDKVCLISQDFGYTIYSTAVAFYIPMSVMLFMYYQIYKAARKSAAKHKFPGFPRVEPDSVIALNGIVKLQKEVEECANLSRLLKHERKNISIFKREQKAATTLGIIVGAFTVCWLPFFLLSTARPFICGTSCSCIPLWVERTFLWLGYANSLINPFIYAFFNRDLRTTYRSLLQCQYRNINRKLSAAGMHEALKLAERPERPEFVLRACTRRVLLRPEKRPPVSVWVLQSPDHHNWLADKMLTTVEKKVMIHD
T2 sequence (P41595 whole entry): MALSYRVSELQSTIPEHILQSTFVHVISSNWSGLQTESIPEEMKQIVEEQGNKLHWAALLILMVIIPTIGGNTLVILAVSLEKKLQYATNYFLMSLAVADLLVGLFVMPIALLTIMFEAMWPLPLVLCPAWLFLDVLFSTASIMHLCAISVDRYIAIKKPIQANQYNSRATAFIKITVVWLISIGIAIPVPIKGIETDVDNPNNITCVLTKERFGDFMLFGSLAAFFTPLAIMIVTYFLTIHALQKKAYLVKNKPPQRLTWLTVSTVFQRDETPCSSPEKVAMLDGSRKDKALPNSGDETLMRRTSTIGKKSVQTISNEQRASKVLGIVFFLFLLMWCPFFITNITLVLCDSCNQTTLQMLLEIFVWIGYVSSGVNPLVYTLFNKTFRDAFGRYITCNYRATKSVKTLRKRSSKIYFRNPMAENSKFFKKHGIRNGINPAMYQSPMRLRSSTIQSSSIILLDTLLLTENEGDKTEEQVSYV
T1 sequence (Q5BJF2 whole entry): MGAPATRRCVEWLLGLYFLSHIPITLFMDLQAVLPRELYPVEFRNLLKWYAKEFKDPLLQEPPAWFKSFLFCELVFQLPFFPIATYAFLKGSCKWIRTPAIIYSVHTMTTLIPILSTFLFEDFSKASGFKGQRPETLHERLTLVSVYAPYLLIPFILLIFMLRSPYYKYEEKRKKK

Row | SMILES | pKi [1] | Ki [2] [nM] | Ki [3] [nM] | Ki [5] [nM] | Ki [6] [nM] | further results
1 | CC(=O)N1CC[C@H]2c3cccc(-c4ccccc4)c3OC[C@]21C (racemic) | 5.90 | 501 |  |  |  | 
2 | CC[C@H]1c2cc(OC)ccc2OC[C@@]1(C)N (racemic) | < 5.00 | 251 | 398 | 2510 |  | inhibition [4]: < 50%
3 | CN1CC[C@H]2c3ccc(O)cc3OC[C@]21C (racemic) | 5.40 | 1000 | 50.1 |  |  | 
4 | C[C@@]12COc3c(Br)cccc3[C@@H]1CCN2 (racemic) | 6.20 | 20 | 501 | 1000 | 398 | 
5 | C[C@@]12COc3c(-c4ccccc4)cccc3[C@@H]1CCN2 (racemic) | 6.90 | 158 | 39.8 | 200 | 23.4 | 
6 | CC(=O)N1CC[C@H]2c3ccccc3N(c3ccccc3)C[C@]21C (racemic) | 5.90 | > 10000 |  |  |  | inhibition [7]: < 50%
7 | CC[C@H]1c2cc(-c3ccccc3)ccc2OC[C@@]1(C)N (racemic) | 6.50 | 126 |  | 2000 |  | pKi ([3]; read-out: Ki): 7.80; Ratio Ki (Homo sapiens [8]): 10; Ratio Ki (Homo sapiens [9]): > 200
8 | Cc1ccc(N2C[C@@]3(C)NCC[C@H]3c3cc(C)ccc32)cc1 (racemic) | 6.50 | 316 | 251 |  | 200 | 
9 | CC[C@H]1c2ccc(O)cc2OC[C@@]1(C)N (racemic) | < 5.00 | > 10000 | > 10000 |  |  | inhibition [4]: < 50%; inhibition [7]: < 50%
10 | CC(C)=CCN1CC[C@]2(C)c3cc(O)ccc3C[C@H]1[C@H]2C |  |  |  |  |  | Activity (661W [10]): Active; inhibition (661W [11]): Active
11 | CN1CC[C@H]2c3cccc(-c4ccccc4)c3OC[C@]21C (racemic) | 6.50 | 251 | 50.1 | 200 | 20 | 
12 | Cc1cc(C)c2c(c1)OC[C@@]1(C)NCC[C@@H]21 (racemic) | 6.50 | 79.4 | 63.1 |  | 1260 | 
13 | CC(=O)N1CC[C@H]2c3ccc(O)cc3OC[C@]21C (racemic) | < 5.00 | > 10000 | > 10000 |  |  | inhibition [4]: < 50%; inhibition [7]: < 50%
14 | COc1ccc2c(c1)[C@@H]1CCN[C@]1(C)CO2 (racemic) | 5.50 | 631 | 126 |  | 200 | 
15 | CN1CC[C@H]2c3ccccc3N(c3ccccc3)C[C@]21C (racemic) | 6.80 | 200 | 162 | 200 | 2.69 | 
16 | C[C@@]12COc3cc(OCc4ccccc4)ccc3[C@@H]1CCN2 (racemic) | 7.00 | 126 | 7.94 |  |  | 
17 | C[C@@]12CN(c3ccc(Br)cc3)c3ccc(Br)cc3[C@@H]1CCN2 (racemic) | 7.10 | 316 | 158 |  | 200 | 
18 | CC[C@H]1c2ccc3ccccc3c2OC[C@@]1(C)N (racemic) | 6.50 |  | 3160 | 2510 | 1000 | Ratio Ki (Homo sapiens [12]): 150; pKi [2]: 8.46
19 | C[C@@]12COc3ccc(-c4ccccc4)cc3[C@@H]1CCN2 (racemic) | 7.10 | 251 | 12.6 |  | 1000 | 
20 | CC[C@H]1c2c(ccc3ccccc23)OC[C@@]1(C)N (racemic) | 5.70 |  | 1000 | 316 | 692 | pKi [2]: 7.70
21 | C[C@@]12COc3cc(O)ccc3[C@@H]1CCN2 (racemic) | 6.00 | > 10000 | > 10000 |  |  | inhibition [7]: < 50%
